Experimental data collected from several papers.
Lines come from different studies, so protocols differ.
Target: Testis-specific serine/threonine-protein kinase 3 (TSSK3, Homo sapiens, UniProt Q96PN8)
One construct used (Q96PN8 1-268): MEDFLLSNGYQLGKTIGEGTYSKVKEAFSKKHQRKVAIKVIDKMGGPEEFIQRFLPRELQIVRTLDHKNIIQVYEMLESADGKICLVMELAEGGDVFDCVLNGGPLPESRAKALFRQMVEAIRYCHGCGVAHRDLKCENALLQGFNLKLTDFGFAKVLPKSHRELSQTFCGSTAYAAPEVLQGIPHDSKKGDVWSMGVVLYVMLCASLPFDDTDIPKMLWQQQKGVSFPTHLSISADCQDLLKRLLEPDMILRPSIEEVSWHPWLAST

O=C(NCC1CCOCC1)c1n[nH]cc1NC(=O)c1c(F)cccc1F
remaining binding (binding; competition with immobilised ligand; 1 µM): 100%

COc1ncc2cc3ccccc3nc2c1C#N
remaining binding (cell-free assay; competition with immobilised ligand; 5 µM): 90%

COc1cc(-c2cn(C3CCc4c(F)cccc4N(CC(F)(F)F)C3=O)nn2)ccc1-n1cnc(C)c1 (centres unmarked)
remaining binding (cell-free assay; competition with immobilised ligand; 1 µM): 97%

C[C@@H]1CCN(c2nccc(-c3cnn4ncccc34)n2)C1
remaining binding (binding; 1 µM): 78%

c1cncc(-c2cccc(Nc3nccc(NC4CCCCC4)n3)c2)c1
remaining binding (binding; competition with immobilised ligand; 10 µM): 86%

CN(C)c1nccc(-c2cnn3ncccc23)n1
remaining binding (binding; 1 µM): 100%

Nc1c(C(=O)NCc2ccc(C(=O)NCCCC3CCCCC3)cc2)cnn1-c1ccccc1
remaining binding (cell-free assay; competition with immobilised ligand; 0.1 µM): 100%

Cc1cnc(Nc2ccc(C(=O)N3CCC(N4CCCC4)CC3)cc2)nc1-c1cc2ccccc2s1
remaining binding (binding; competition with immobilised ligand; 1 µM): 84%

CNC(=O)Nc1ccc2c(c1)[C@@]1(CC2)OC(=O)N(CC(=O)N(Cc2ccc(F)cc2)[C@@H](C)C(F)(F)F)C1=O
remaining binding (cell-free assay; competition with immobilised ligand; 1 µM): 100%

CN(C)c1nccc(-c2cnc3ncccn23)n1
remaining binding (binding; 1 µM): 90%

O=C(c1ccc(Nc2nccc(-c3cc4ccccc4s3)n2)cc1)N1CCC(N2CCCC2)CC1
remaining binding (binding; competition with immobilised ligand; 1 µM): 100%

N[C@@H]1CCN(c2nccc(-c3cnn4ncccc34)n2)C1
remaining binding (binding; 1 µM): 100%

COc1cnc(Nc2cccc(S(N)(=O)=O)c2)nc1N1CCN(c2ccccc2)C(=O)C1
remaining binding (binding; competition with immobilised ligand; 1 µM): 90%

CCS(=O)(=O)c1cc2cc(C[C@](O)(CC(C)(C)c3ccc(F)cc3C(N)=O)C(F)(F)F)[nH]c2cn1
remaining binding (cell-free assay; competition with immobilised ligand; 1 µM): 100%

CN(CCCC(F)(F)F)c1nccc(-c2cnn3ncccc23)n1
remaining binding (binding; 1 µM): 85%

Nc1ncc2c(n1)-c1c([nH]c3ccc(C#CC4CC4)cc13)CCCC2
remaining binding (binding; competition with immobilised ligand; 1 µM): 70%

C[C@H](c1ccc(F)cc1)N(Cc1cccc(C(=O)O)c1)C(=O)c1cnc2ccccc2c1
remaining binding (cell-free assay; competition with immobilised ligand; 1 µM): 64%

O=C(c1ccc(Nc2ncc(Cl)c(-c3cc4ccccc4s3)n2)cc1)N1CCC(N2CCCC2)CC1
remaining binding (binding; competition with immobilised ligand; 1 µM): 85%

COc1ccnn2ncc(-c3ccnc(N(C)C)n3)c12
remaining binding (binding; 1 µM): 100%

O=C(Nc1ccc(Oc2ccc(F)cc2)cc1)N1CCc2ncccc2[C@H]1c1ccc(F)cc1
remaining binding (cell-free assay; competition with immobilised ligand; 1 µM): 98%
